Source: ChEMBL document CHEMBL3044979, “Microbiologically active Mannich bases derived from 1,2,4-triazoles. The effect of C-5 substituent on antibacterial activity” (2013)
Activity calls are given as the source filed them. The rule behind the calls is not given here.

Key:
[1] = system: Staphylococcus epidermidis; experiment: Antibacterial activity against Staphylococcus epidermidis ATCC 12228 assessed as growth inhibition by broth microdilution method; assay type: functional
Outline: (§1)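 Preliminary screen: 10 µl of each bacterial suspension spotted on Mueller-Hinton agar containing compound at 1,000 µg ml⁻¹, then incubated 37 °C for 18 h. Inocula were prepared in sterile saline at 0.5 McFarland (150 × 10⁶ CFU ml⁻¹). Compounds were dissolved in DMSO stocks and diluted twofold in Mueller-Hinton broth, final 3.91–1,000 µg ml⁻¹. MIC read in µg ml⁻¹ (CLSI 2008), with ampicillin, cefuroxime and vancomycin as reference agents.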

Bacillus cereus = experiment: Antibacterial activity against Bacillus cereus ATCC 10876 assessed as growth inhibition by broth microdilution method; assay type: functional; outline: as §1
Bacillus subtilis = experiment: Antibacterial activity against Bacillus subtilis ATCC 6633 assessed as growth inhibition by broth microdilution method; assay type: functional; outline: as §1
Micrococcus luteus = experiment: Antibacterial activity against Micrococcus luteus ATCC 10240 assessed as growth inhibition by broth microdilution method; assay type: functional; outline: as §1
Escherichia coli = experiment: Antibacterial activity against Escherichia coli ATCC 25922 assessed as growth inhibition by broth microdilution method; assay type: functional, organism-based; outline: as §1
Staphylococcus aureus [2] = experiment: Antibacterial activity against Staphylococcus aureus ATCC 25923 assessed as growth inhibition by broth microdilution method; assay type: functional; outline: as §1
Proteus mirabilis = experiment: Antibacterial activity against Proteus mirabilis ATCC 12453 assessed as growth inhibition by broth microdilution method; assay type: functional, organism-based; outline: as §1
Klebsiella pneumoniae = experiment: Antibacterial activity against Klebsiella pneumoniae ATCC 13883 assessed as growth inhibition by broth microdilution method; assay type: functional, organism-based; outline: as §1
Pseudomonas aeruginosa = experiment: Antibacterial activity against Pseudomonas aeruginosa ATCC 9027 assessed as growth inhibition by broth microdilution method; assay type: functional, organism-based; outline: as §1
Staphylococcus aureus [3] = experiment: Antibacterial activity against Staphylococcus aureus 14001 assessed as growth inhibition by broth microdilution method; assay type: functional; outline: as §1

Row | SMILES | MBC [1] [µg/mL] | MIC [1] [µg/mL] | MBC (Bacillus cereus) [µg/mL] | MIC (Bacillus cereus) [µg/mL] | MBC (Bacillus subtilis) [µg/mL] | MIC (Bacillus subtilis) [µg/mL] | MBC (Micrococcus luteus) [µg/mL] | MIC (Micrococcus luteus) [µg/mL] | growth inhibition (GI) (Escherichia coli) | MBC (Staphylococcus aureus [2]) [µg/mL] | MIC (Staphylococcus aureus [2]) [µg/mL] | growth inhibition (GI) (Proteus mirabilis) | growth inhibition (GI) (Klebsiella pneumoniae) | growth inhibition (GI) (Pseudomonas aeruginosa) | MBC (Staphylococcus aureus [3]) [µg/mL] | MIC (Staphylococcus aureus [3]) [µg/mL]
1 | S=c1n(CN2CCCCC2)nc(-c2cccc(Cl)c2)n1-c1ccc(Br)cc1 | > 1000 | 62.5 | 1000 | 62.5 | 1000 | 62.5 | > 1000 | 31.2 | inactive | > 1000 | 31.2 | inactive | inactive | inactive | – | –
2 | S=c1n(CN2CCCC2)nc(-c2ccccc2)n1-c1ccc(Br)cc1 | > 1000 | 1000 | > 1000 | 1000 | 1000 | 500 | 1000 | 500 | inactive | > 1000 | 1000 | inactive | inactive | inactive | > 1000 | 1000
3 | CCN(CC)Cn1nc(-c2ccccc2)n(-c2ccc(Br)cc2)c1=S | > 1000 | 1000 | > 1000 | 1000 | > 1000 | 1000 | > 1000 | 1000 | inactive | > 1000 | 1000 | inactive | inactive | inactive | > 1000 | 1000
4 | S=c1n(CN2CCCCC2)nc(-c2ccccc2Cl)n1-c1ccc(Br)cc1 | > 1000 | 1000 | > 1000 | 1000 | > 1000 | 250 | > 1000 | 500 | inactive | > 1000 | 500 | inactive | inactive | inactive | > 1000 | 500
5 | S=c1n(CN2CCCCC2)nc(-c2ccc(Cl)cc2)n1-c1ccc(Br)cc1 | > 1000 | 1000 | > 1000 | 1000 | > 1000 | 1000 | > 1000 | 1000 | inactive | > 1000 | 1000 | inactive | inactive | inactive | > 1000 | 1000
6 | S=c1n(CN2CCCC2)nc(-c2cccc(Cl)c2)n1-c1ccc(Br)cc1 | > 1000 | 250 | > 1000 | 62.5 | 500 | 62.5 | > 1000 | 62.5 | inactive | > 1000 | 31.2 | inactive | inactive | inactive | – | –
7 | S=c1n(CN2CCCC2)nc(-c2ccc(Cl)cc2)n1-c1ccc(Br)cc1 | 1000 | 31 | > 1000 | 31.2 | 125 | 63 | 250 | 7.81 | inactive | 500 | 31.2 | inactive | inactive | inactive | 1000 | 62.5
8 | S=c1n(CN2CCCCC2)nc(-c2ccccc2)n1-c1ccc(Br)cc1 | > 1000 | 1000 | > 1000 | 1000 | > 1000 | 1000 | 1000 | 500 | inactive | > 1000 | 1000 | inactive | inactive | inactive | > 1000 | 1000
9 | S=c1n(CN2CCOCC2)nc(-c2cccc(Cl)c2)n1-c1ccc(Br)cc1 | > 1000 | 125 | > 1000 | 62.5 | 1000 | 62.5 | 500 | 31.2 | inactive | > 1000 | 31.2 | inactive | inactive | inactive | – | –
10 | CO/N=C(\C(=O)N[C@@H]1C(=O)N2C(C(=O)O)=C(COC(N)=O)CS[C@H]12)c1ccco1 [CEFUROXIME] | – | 0.24 | – | 31.2 | – | 15.6 | – | 0.98 | – | – | 0.49 | – | – | – | – | –
11 | S=c1n(CN2CCOCC2)nc(-c2ccccc2)n1-c1ccc(Br)cc1 | > 1000 | 1000 | > 1000 | 1000 | > 1000 | 1000 | 1000 | 250 | inactive | > 1000 | 1000 | inactive | inactive | inactive | > 1000 | 1000
12 | CN[C@H](CC(C)C)C(=O)N[C@H]1C(=O)N[C@@H](CC(N)=O)C(=O)N[C@H]2C(=O)N[C@H]3C(=O)N[C@H](C(=O)N[C@H](C(=O)O)c4cc(O)cc(O)c4-c4cc3ccc4O)[C@H](O)c3ccc(c(Cl)c3)Oc3cc2cc(c3O[C@@H]2O[C@H](CO)[C@@H](O)[C@H](O)[C@H]2O[C@H]2C[C@](C)(N)[C@H](O)[C@H](C)O2)Oc2ccc(cc2Cl)[C@H]1O [VANCOMYCIN] | – | – | – | – | – | – | – | – | – | – | – | – | – | – | 3.91 | 0.98
13 | CC1(C)S[C@@H]2[C@H](NC(=O)[C@H](N)c3ccccc3)C(=O)N2[C@H]1C(=O)O [AMPICILLIN] | – | – | – | 62.5 | – | – | – | – | – | – | – | – | – | – | – | –
14 | CCN(CC)Cn1nc(-c2ccc(Cl)cc2)n(-c2ccc(Br)cc2)c1=S | 250 | 31.2 | 250 | 31.2 | 500 | 31.2 | 62.5 | 15.6 | inactive | 250 | 31.2 | inactive | inactive | inactive | 250 | 62.5
15 | S=c1n(CN2CCCC2)nc(-c2ccccc2Cl)n1-c1ccc(Br)cc1 | 500 | 31.2 | > 1000 | 62.5 | 125 | 15.6 | 1000 | 62.5 | inactive | 500 | 31.2 | inactive | inactive | inactive | 500 | 125
16 | S=c1n(CN2CCOCC2)nc(-c2ccc(Cl)cc2)n1-c1ccc(Br)cc1 | 1000 | 62.5 | > 1000 | 62.5 | 125 | 125 | > 1000 | 62.5 | inactive | 1000 | 62.5 | inactive | inactive | inactive | > 1000 | 125
17 | S=c1n(CN2CCOCC2)nc(-c2ccccc2Cl)n1-c1ccc(Br)cc1 | 500 | 125 | > 1000 | 125 | 250 | 125 | 250 | 62.5 | inactive | 500 | 125 | inactive | inactive | inactive | 500 | 250
18 | CCN(CC)Cn1nc(-c2ccccc2Cl)n(-c2ccc(Br)cc2)c1=S | > 1000 | 62.5 | > 1000 | 62.5 | 62.5 | 31.2 | 250 | 62.5 | inactive | > 1000 | 62.5 | inactive | inactive | inactive | > 1000 | 125
19 | CCN(CC)Cn1nc(-c2cccc(Cl)c2)n(-c2ccc(Br)cc2)c1=S | > 1000 | 62.5 | > 1000 | 62.5 | 500 | 62.5 | 500 | 31.2 | inactive | > 1000 | 31.2 | inactive | inactive | inactive | – | –
